In the library only some 4.3% were active in any assay of this set; here they are far more common.
Rin1-Abl PPI inh – human Rin1-Abl interaction inhibition; P00519+Q13671; TR-FRET Rin1/Abl binding, biochemical; inhibition, % at 7.35 µM; hit rate 0.4% among 360,000; AID 588664; in the data active = inhibition above about 5%, passing the limit was not always enough
RBBP9 inh – inhibitors of human serine hydrolase RBBP9. O75884. inhibition, % at 7.94 µM. AID 1515. recombinant RBBP9, FP-Rh probe fluorescence polarization. hit rate 0.2% among 220,000;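 active = inhibition above the campaign mean of all tested compounds plus 3 SD, cut at about 14% in these data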;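 note: plate controls were DMSO wells with RBBP9 for no effect and wells lacking RBBP9 protein for full effect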
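system = RBBP9 protein | input = RBBP9 at 2.5 µM in dispensed solution, before mixing | measured by = fluorescence polarization (mP), excitation 525 nm, emission 598 nm | incubation = enzyme-compound preincubation 30 min, then probe labeling 45 min, 25 °C | buffer or medium = Tris-NaCl-Pluronic buffer, pH 8.0 | compound = single dose 7.94 µM | also added = FP-Rh probe, 375 nM dispensing solution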
UBC9 SUMO inh – SUMOylation inhibition | inhibition, % at 35 µM | hit rate 0.36% among 290,000 | P63279 | HTRF SUMOylation assay, SAE1/SAE2 + UBC9, in vitro; in the data active = inhibition above about 50%, passing the limit was not always enough
UBC13 inh – blocks human UBC13 polyubiquitin chain formation; hit rate 0.47% among 330,000; inhibition, % at 20 µM; P61088; TR-FRET; in the data active = inhibition above about 45%, passing the limit was not always enough
ALR H2O2 inh – blocks human ALR sulfhydryl oxidase activity | purified ALR, DTT oxidation, H2O2 HRP-luminol luminescence | inhibition, % (no concentration beside the values) | hit rate 3.8% among 290,000 | AID 485317;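 active = mean replicate inhibition above about 79%, with every replicate also reaching it, limit read from the data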
PREPL inh – inhibits the human prolyl oligopeptidase-like enzyme | hit rate 0.68% among 320,000 | AID 2751 | recombinant PREPL, fluorescence polarization activity-based probe | inhibition, % at 5.96 µM | Q4J6C6; in the data active = inhibition above about 43%;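 note: 0% = enzyme with DMSO and 100% = wells lacking enzyme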
Target sequence (Q4J6C6 whole entry, looked up): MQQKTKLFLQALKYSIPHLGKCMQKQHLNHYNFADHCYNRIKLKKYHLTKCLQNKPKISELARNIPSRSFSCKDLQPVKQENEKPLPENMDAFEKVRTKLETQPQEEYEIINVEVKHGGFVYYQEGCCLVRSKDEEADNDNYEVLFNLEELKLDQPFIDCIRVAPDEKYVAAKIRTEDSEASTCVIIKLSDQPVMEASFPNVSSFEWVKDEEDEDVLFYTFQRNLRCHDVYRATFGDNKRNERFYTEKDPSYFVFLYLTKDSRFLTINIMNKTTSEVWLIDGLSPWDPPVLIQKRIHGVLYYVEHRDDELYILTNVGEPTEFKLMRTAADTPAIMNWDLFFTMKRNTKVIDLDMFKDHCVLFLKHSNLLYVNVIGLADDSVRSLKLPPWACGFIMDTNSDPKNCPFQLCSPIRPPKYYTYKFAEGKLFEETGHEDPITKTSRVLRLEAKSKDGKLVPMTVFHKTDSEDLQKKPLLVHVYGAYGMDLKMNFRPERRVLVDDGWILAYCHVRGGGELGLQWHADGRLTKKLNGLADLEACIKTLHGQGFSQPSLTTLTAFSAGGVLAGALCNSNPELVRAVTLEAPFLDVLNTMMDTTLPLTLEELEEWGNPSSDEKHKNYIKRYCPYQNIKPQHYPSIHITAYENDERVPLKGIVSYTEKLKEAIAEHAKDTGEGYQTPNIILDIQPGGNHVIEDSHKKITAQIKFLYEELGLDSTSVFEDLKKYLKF
Starred values were filed as active, the others as inactive; x = not tested or not shown.

SMILES | Rin1-Abl PPI inh | RBBP9 inh | UBC9 SUMO inh | UBC13 inh | ALR H2O2 inh | PREPL inh
CC(=O)Nc1cccc(NC(=O)c2cc3ccccc3o2)c1 | -4 | -5 | 7 | 4 | -10 | -7
Nc1c(C(=O)NCc2ccco2)c2nc3ccccc3nc2n1CCc1ccccc1 | -2 | -6 | 99* | x | x | x
COc1ccc(NC2CCCN(C(=O)C3(C)CCCCC3)C2)cc1 (centres undefined) | 4 | x | 5 | -7 | 97* | 4
COc1cc(CN2CCN(CCCc3ccccc3)C(CCO)C2)cc(OC)c1O (centres undefined) | 1 | x | 0 | -10 | -8 | -26
Oc1ccc(-c2ccccc2)cc1CN1CCCCCC1 | 3 | x | -1 | 1 | 27 | 25
CCOC(=O)C(=NCC1CCCO1)NNc1cc(Cl)ccc1Cl (centres undefined) | -3 | 3 | -27 | 12 | 99* | 12
CCc1nc2c(oc3ccccc32)c(=O)[nH]1 | -1 | -7 | 3 | -1 | -23 | 0
O=C(c1ccc(N2CCN(C(=O)c3ccccc3)CC2)cc1)c1cccc(F)c1 | -1 | x | 0 | 24 | -3 | 12
O=C1C(=O)N(c2nccs2)C(c2ccccc2F)/C1=C(\O)c1ccc2c(c1)OCCO2 (centres undefined) | -5 | x | 5 | -6 | 98* | -7
N#C/C(=N\Nc1ccc(Br)cc1)C(=N)N1CCOCC1 | 0 | 9 | 0 | 6 | 98* | 8
COc1ccc(OC)c(NC(=O)CSc2nc(O)cc(=O)n2CC(C)C)c1 | -1 | x | x | 11 | -6 | 2
CC[C@@]1(c2ccccc2OC)C(=O)N(C(=O)OC)N1C(=O)OC | 0 | x | 1 | -6 | x | 5
COc1ccccc1N1CCN(C(=O)CN2C(=O)c3ccccc3C2=O)CC1 | -6 | -4 | 1 | -5 | 1 | 1
CCOc1ccc(NC(=O)CSc2ncc(-c3ccc(F)cc3)n2Cc2ccco2)cc1 | 0 | -5 | 5 | -2 | 47 | 11
CCCNc1c(NS(=O)(=O)c2cccs2)c(=O)oc2ccccc12 | 2 | x | -6 | 5 | -1 | -7
C[C@@H]1CN([C@H](C)CO)C(=O)CCCn2nncc2CO[C@H]1CN(C)C(=O)Cc1ccccc1 | 0 | x | x | x | x | x
C=Cn1cc(CNC[C@H]2O[C@@H](n3ccc(N)nc3=O)[C@H](O)[C@@H]2O)c(C)n1 | -1 | x | x | x | x | x
C=CCN1C=C/C(=C\C=C(C#N)C#N)c2ccccc21 | -9 | -36 | 2 | -282 | x | -58
CCNC(=O)C1CC(=O)N(CCCc2ccccc2)C(=Nc2ccccc2)S1 (centres undefined) | -5 | -4 | -4 | 2 | 0 | 1
O=C(NCc1cccnc1)c1cccc(S(=O)(=O)Nc2cccc(Cl)c2)c1 | 4 | x | x | 14 | 0 | -3
NCC(=O)Nc1ccc(Cl)cc1C(=O)c1ccc[nH]1 | 1 | -15 | -2 | -4 | x | x
COc1cccc(-n2c(C)cc(/C=C3/C(=N)N4C(=NC3=O)SN=C4S(C)(=O)=O)c2C)c1 | 6 | -8 | 40 | -18 | 97* | 11
O=CC1=C(c2ccccc2)Oc2ccccc2O1 | 3 | x | 10 | -12 | 11 | -5
S=c1[nH]nc(C2CCCCC2)n1/N=C/c1cccc(Cl)c1Cl | 2 | x | -1 | 5 | 18 | x
CC(C)Cn1c(-c2ccncc2)n[nH]c1=S | 1 | -10 | 6 | 1 | 87* | 22
SMILES | Rin1-Abl PPI inh | RBBP9 inh | UBC9 SUMO inh | UBC13 inh | ALR H2O2 inh | PREPL inh
CN(C)CCCNCC(=O)c1c(-c2ccccc2)n(C)c2ccccc12 | 1 | x | 6 | x | x | -8
O=C(CCCOc1ccc(Br)cc1)NNC(=O)c1ccncc1 | 2 | x | x | 2 | -14 | 3
CC(=O)N[C@@H](Cc1c[nH]c2ccccc12)C(=O)OCC(=O)Nc1ccc(Cl)c(S(=O)(=O)N(C)C)c1 | 1 | 5 | -2 | 2 | 52 | 24
COc1cccc(C(=O)Nc2ccccc2N2CCCC2)c1 | -1 | 1 | -9 | -8 | 98* | 6
CC(=O)N1CCN(S(=O)(=O)c2cccc(C(=O)Nc3ccccc3N3CCCC3)c2)CC1 | 1 | x | x | -8 | 97* | 16
CC1Cc2nc(SCC(=O)OCc3ccccc3)n(C)c(=O)c2S1 (centres undefined) | -2 | -6 | 9 | 8 | 99* | 20
O=C(Cn1nnc(-c2ccccc2F)n1)OCC(=O)c1ccccc1 | -1 | -9 | 9 | 6 | 93* | -8
O=C(NC1CCCCC1)c1ccc(-c2cccc([N+](=O)[O-])c2)o1 | 1 | x | 2 | -4 | 94* | 7
O=C(COC(=O)c1cccc(O)c1)Nc1ccc(N2CCOCC2)cc1 | -2 | x | x | -4 | 16 | 11
Cc1ccc2c(CC(=O)Nc3sccc3C(N)=O)coc2c1 | 0 | -8 | 7 | 1 | 85* | 8
COc1ccccc1CNC(=O)c1oc2ccccc2c1C | 2 | x | 0 | -2 | -6 | -3
CC(=O)C1=C(O)C(=O)N(c2ccc(Br)cc2)C1c1ccc(Br)cc1 (centres undefined) | -1 | x | 30 | -25 | 25 | 3
COc1ccc(-c2nc3ccc([N+](=O)[O-])cc3[nH]2)cc1 | 0 | -6 | 55* | x | x | 9
Cc1cc(=O)oc2c3c4c(cc12)OCCN4CCC3 | -5 | -6 | 18 | 9 | 97* | 26
COC(=O)c1ccc(COC(=O)CSCC(=O)Nc2ccc(C)cc2C)cc1 | 2 | x | x | 3 | x | 2
O=[N+]([O-])c1ccc(/C=C2\CCC(C3=CCCC3)=C2N2CCOCC2)cc1 | -3 | 2 | 9 | -33 | 97* | 16
CCN(C(=O)CN1CCN(c2ccccc2O)CC1)c1c(N)n(Cc2ccccc2)c(=O)[nH]c1=O | -2 | -2 | 33 | -1 | 98* | 11
O=C(Nc1ccc(O)cc1)c1cc2n(n1)C(C(F)(F)F)CC(c1ccco1)N2 (centres undefined) | -1 | -6 | 4 | -1 | 99* | 12
CC(C)(C)OC(=O)C[C@H]1C/C=C\C[C@@H](CC(=O)N(CCO)Cc2ccccc2)C(=O)N[C@H](Cc2ccccc2)COC1=O | 3 | x | x | 10 | -4 | 13
Cc1cc(=O)[nH]c(Nc2ccc(N(C)C)cc2)n1 | 3 | x | -16 | 5 | 99* | -1
CCOc1cc(/C=N/Nc2ncnc(Cl)c2N)ccc1O | -4 | -9 | 7 | -20 | 99* | 11
CN=c1scc(C)n1/N=C/c1ccc(O)cc1 | -1 | -4 | 9 | -7 | 99* | 6
Oc1c(Br)cc(Br)cc1C=Nc1ccc2[nH]ncc2c1 | -12 | -7 | 49 | -3 | 0 | 3
O=C(CC1OC(=O)c2ccccc21)NNC(=O)c1ccc(F)cc1 (centres undefined) | 1 | x | x | 3 | x | -3

Screening data: PubChem, several laboratories
